Experimental data as given in ChEMBL document CHEMBL4229410, “Facile construction of fused benzimidazole-isoquinolinones that induce cell-cycle arrest and apoptosis in colorectal cancer cells” (Bioorg Med Chem, 2018).

What was measured:
[1] = biological target: Mast/stem cell growth factor receptor Kit (Homo sapiens, UniProt P10721, D816V); assay: Binding affinity to human KIT (I571 to D952 residues) D816V mutant expressed in bacterial expression system by KINOMEscan assay
[2] = tested on: SW-620; assay: Induction of apoptosis in human SW620 cells assessed as early apoptotic cells at 75 uM after 48 hrs by Annexin-V-FITC/propidium iodide staining based flow cytometry (reference value: 0.4%); format: functional
[3] = biological target: T1, High affinity nerve growth factor receptor (Homo sapiens, UniProt P04629); assay: Inhibition of human TRKA (G475 to G790 residues) expressed in mammalian expression system assessed as residual activity at 5 uM by KINOMEscan assay relative to control
[4] = tested on: SW-620; assay: Increase in PTEN expression in human SW620 cells after 48 hrs by Western blot analysis; format: functional, cell-based
In short: (§1)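 HT29 or SW620 cells were treated at 0, 25, 50 and 75 μM for 48 h and lysed in RIPA with protease and phosphatase inhibitors. Protein was quantified by BCA. 50 μg lysate was run on 8–15% SDS-PAGE and transferred to PVDF. Blocking was 5% BSA/TBST for 2 h; primary antibodies were applied overnight at 4 °C, then HRP secondary 1 h at room temperature.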

[5] = biological target: Receptor tyrosine-protein kinase erbB-4 (Homo sapiens, UniProt Q15303); assay: Inhibition of human ERBB4 (L690 to K994 residues) expressed in bacterial expression system assessed as residual activity at 5 uM by KINOMEscan assay relative to control
[6] = biological target: T2, Tyrosine-protein kinase BTK (Homo sapiens, UniProt Q06187); assay: Inhibition of full length human BTK (M1 to S659 residues) expressed in mammalian expression system assessed as residual activity at 5 uM by KINOMEscan assay relative to control
[7] = biological target: Protein kinase C epsilon type (Homo sapiens, UniProt Q02156); assay: Binding affinity to human PRKCE (A378 to P737 residues) expressed in mammalian expression system by KINOMEscan assay
[8] = tested on: HT-29; assay: Effect on total AKT expression in human HT-29 cells up to 75 uM after 48 hrs by Western blot analysis; format: ADME, cell-based; conditions: ht-29, 48 h; in short: as §1
[9] = tested on: HT-29; assay: Antiproliferative activity against human HT-29 cells after 48 hrs by BrdU/DAPI staining based immunofluorescence assay; format: functional, cell-based
In short: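 Cells seeded at 20,000 per well after reaching 80% confluence; exposed 48 h to 0, 25, 50, 75 μM, then 10 μM BrdU for 2 h. Paraformaldehyde fixation, 2 M HCl 30 min, 10% goat serum block, anti-BrdU primary overnight at 4 °C, secondary 120 min at room temperature, DAPI 300 nM. Fluorescence microscopy; percent BrdU-positive nuclei, mean ± SD of three independent experiments.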

[10] = biological target: Serine/threonine-protein kinase PLK4 (Homo sapiens, UniProt O00444); assay: Binding affinity to partial length human PLK4 (M1 to S273 residues) expressed in mammalian expression system by KINOMEscan assay
[11] = biological target: T3, Ephrin type-A receptor 2 (Homo sapiens, UniProt P29317); assay: Inhibition of human EPHA2 (T593 to V891 residues) expressed in bacterial expression system assessed as residual activity at 5 uM by KINOMEscan assay relative to control
[12] = tested on: HT-29; assay: Down regulation of CDK1 expression in human HT-29 cells after 48 hrs by Western blot analysis; format: functional, cell-based; in short: as §1
[13] = biological target: Mitogen-activated protein kinase kinase kinase 9 (Homo sapiens, UniProt P80192); assay: Inhibition of human MLK1 (V88 to W426 residues) expressed in bacterial expression system assessed as residual activity at 5 uM by KINOMEscan assay relative to control
[14] = biological target: Focal adhesion kinase 1 (Homo sapiens, UniProt Q05397); assay: Binding affinity to human FAK (D402 to R696 residues) expressed in bacterial expression system by KINOMEscan assay
[15] = tested on: SW-620; assay: Effect on total mTOR expression in human SW620 cells up to 75 uM after 48 hrs by Western blot analysis; format: ADME, cell-based; conditions: sw-620, 48 h; in short: as §1
[16] = tested on: HT-29; assay: Cell cycle arrest in human HT-29 cells assessed as accumulation at G1-phase at 75 uM after 48 hrs by propidium iodide staining based flow cytometry (reference value: 41.86%); format: functional
[17] = biological target: Serine/threonine-protein kinase DCLK1 (Homo sapiens) (UniProt O15075); assay: Inhibition of partial length human DCAMKL1 (L270 to A662 residues) expressed in mammalian expression system assessed as residual activity at 5 uM by KINOMEscan assay relative to control
[18] = biological target: T2, Tyrosine-protein kinase BTK; assay: Binding affinity to full length human BTK (M1 to S659 residues) expressed in mammalian expression system by KINOMEscan assay
[19] = biological target: 3-phosphoinositide-dependent protein kinase 1 (Homo sapiens, UniProt O15530); assay: Binding affinity to full length human PDPK1 (M1 to Q556 residues) expressed in bacterial expression system by KINOMEscan assay
[20] = biological target: RAF proto-oncogene serine/threonine-protein kinase (Homo sapiens, UniProt P04049); assay: Inhibition of human RAF1 (I330 to T640 residues) expressed in bacterial expression system assessed as residual activity at 5 uM by KINOMEscan assay relative to control
[21] = biological target: Receptor tyrosine-protein kinase erbB-2 (Homo sapiens, UniProt P04626); assay: Binding affinity to human ERBB2 (K646 to V1225 residues) expressed in mammalian expression system by KINOMEscan assay
[22] = biological target: Macrophage colony-stimulating factor 1 receptor (Homo sapiens, UniProt P07333); assay: Binding affinity to human CSF1R (I564 to S939 residues) expressed in bacterial expression system by KINOMEscan assay
[23] = biological target: T3, Ephrin type-A receptor 2; assay: Binding affinity to human EPHA2 (T593 to V891 residues) expressed in bacterial expression system by KINOMEscan assay
[24] = biological target: T1, High affinity nerve growth factor receptor; assay: Binding affinity to human TRKA (G475 to G790 residues) expressed in mammalian expression system by KINOMEscan assay
[25] = biological target: Tyrosine-protein kinase JAK3 (Homo sapiens) (UniProt P52333); assay: Inhibition of human JAK3 JH1 catalytic domain (I781 to S1124 residues) expressed in mammalian expression system assessed as residual activity at 5 uM by KINOMEscan assay relative to control
[26] = biological target: Fibroblast growth factor receptor 2 (Homo sapiens, UniProt P21802); assay: Binding affinity to partial length human FGFR2 (D457 to E769 residues) expressed in bacterial expression system by KINOMEscan assay
[27] = biological target: Cyclin-dependent kinase 16 (Homo sapiens, UniProt Q00536); assay: Inhibition of human PCTK1 (G160 to A474 residues) expressed in mammalian expression system assessed as residual activity at 5 uM by KINOMEscan assay relative to control
[28] = biological target: Phosphatidylinositol 4-phosphate 3-kinase C2 domain-containing subunit beta (Homo sapiens, UniProt O00750); assay: Binding affinity to human PIK3C2B (M1 to L1634 residues) expressed in mammalian expression system by KINOMEscan assay
[29] = tested on: SW-620; assay: Down regulation of cyclin-B1 expression in human SW620 cells after 48 hrs by Western blot analysis; format: functional, cell-based; in short: as §1

T3 sequence (P29317 whole entry, the tested form may be a part): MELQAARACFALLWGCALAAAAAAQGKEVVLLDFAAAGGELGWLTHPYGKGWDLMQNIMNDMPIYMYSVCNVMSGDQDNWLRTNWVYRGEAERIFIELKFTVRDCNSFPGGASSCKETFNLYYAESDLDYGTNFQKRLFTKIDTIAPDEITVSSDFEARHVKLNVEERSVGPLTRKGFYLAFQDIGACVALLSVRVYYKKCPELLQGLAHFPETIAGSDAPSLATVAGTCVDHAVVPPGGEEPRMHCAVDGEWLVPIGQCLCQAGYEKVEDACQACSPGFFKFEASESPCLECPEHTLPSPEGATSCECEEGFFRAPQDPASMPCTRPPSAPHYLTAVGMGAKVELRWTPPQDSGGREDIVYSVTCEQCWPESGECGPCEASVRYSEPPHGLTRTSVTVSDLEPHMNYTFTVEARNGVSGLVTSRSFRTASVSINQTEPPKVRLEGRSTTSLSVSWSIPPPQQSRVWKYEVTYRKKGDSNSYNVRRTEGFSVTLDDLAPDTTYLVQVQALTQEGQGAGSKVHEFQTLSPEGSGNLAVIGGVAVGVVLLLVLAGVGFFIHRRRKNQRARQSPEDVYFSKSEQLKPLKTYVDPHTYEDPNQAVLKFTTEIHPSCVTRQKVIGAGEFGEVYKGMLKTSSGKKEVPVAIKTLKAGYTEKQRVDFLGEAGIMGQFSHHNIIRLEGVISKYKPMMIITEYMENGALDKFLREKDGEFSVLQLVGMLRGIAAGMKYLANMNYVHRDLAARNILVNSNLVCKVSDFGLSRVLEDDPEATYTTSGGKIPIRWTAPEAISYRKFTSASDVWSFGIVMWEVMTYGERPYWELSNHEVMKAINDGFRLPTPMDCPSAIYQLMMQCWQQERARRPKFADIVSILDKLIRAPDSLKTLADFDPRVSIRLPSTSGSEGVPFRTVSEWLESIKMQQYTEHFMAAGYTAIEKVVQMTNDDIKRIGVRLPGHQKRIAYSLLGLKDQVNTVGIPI
T2 sequence (Q06187 whole entry, the tested form may be a part): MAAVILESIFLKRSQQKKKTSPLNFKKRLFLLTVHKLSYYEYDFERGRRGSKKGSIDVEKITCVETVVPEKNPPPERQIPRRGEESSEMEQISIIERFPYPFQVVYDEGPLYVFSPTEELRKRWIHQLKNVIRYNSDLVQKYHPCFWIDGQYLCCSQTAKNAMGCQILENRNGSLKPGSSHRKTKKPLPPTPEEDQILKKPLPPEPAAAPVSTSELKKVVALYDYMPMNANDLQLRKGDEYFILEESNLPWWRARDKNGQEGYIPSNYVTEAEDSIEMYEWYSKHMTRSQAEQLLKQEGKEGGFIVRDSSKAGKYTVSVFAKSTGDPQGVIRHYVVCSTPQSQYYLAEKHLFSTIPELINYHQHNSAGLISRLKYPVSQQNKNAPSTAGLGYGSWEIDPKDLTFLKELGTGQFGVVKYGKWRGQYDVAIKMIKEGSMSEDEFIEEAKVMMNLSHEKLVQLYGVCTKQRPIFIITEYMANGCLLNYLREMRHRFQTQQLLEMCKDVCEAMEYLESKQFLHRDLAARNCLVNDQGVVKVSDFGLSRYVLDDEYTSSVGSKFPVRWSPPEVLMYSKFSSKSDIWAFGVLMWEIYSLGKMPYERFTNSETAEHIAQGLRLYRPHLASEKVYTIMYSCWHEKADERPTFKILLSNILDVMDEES
Chain of Phosphatidylinositol 4-phosphate 3-kinase C2 domain-containing subunit beta (O00750 whole entry, the tested form may be a part): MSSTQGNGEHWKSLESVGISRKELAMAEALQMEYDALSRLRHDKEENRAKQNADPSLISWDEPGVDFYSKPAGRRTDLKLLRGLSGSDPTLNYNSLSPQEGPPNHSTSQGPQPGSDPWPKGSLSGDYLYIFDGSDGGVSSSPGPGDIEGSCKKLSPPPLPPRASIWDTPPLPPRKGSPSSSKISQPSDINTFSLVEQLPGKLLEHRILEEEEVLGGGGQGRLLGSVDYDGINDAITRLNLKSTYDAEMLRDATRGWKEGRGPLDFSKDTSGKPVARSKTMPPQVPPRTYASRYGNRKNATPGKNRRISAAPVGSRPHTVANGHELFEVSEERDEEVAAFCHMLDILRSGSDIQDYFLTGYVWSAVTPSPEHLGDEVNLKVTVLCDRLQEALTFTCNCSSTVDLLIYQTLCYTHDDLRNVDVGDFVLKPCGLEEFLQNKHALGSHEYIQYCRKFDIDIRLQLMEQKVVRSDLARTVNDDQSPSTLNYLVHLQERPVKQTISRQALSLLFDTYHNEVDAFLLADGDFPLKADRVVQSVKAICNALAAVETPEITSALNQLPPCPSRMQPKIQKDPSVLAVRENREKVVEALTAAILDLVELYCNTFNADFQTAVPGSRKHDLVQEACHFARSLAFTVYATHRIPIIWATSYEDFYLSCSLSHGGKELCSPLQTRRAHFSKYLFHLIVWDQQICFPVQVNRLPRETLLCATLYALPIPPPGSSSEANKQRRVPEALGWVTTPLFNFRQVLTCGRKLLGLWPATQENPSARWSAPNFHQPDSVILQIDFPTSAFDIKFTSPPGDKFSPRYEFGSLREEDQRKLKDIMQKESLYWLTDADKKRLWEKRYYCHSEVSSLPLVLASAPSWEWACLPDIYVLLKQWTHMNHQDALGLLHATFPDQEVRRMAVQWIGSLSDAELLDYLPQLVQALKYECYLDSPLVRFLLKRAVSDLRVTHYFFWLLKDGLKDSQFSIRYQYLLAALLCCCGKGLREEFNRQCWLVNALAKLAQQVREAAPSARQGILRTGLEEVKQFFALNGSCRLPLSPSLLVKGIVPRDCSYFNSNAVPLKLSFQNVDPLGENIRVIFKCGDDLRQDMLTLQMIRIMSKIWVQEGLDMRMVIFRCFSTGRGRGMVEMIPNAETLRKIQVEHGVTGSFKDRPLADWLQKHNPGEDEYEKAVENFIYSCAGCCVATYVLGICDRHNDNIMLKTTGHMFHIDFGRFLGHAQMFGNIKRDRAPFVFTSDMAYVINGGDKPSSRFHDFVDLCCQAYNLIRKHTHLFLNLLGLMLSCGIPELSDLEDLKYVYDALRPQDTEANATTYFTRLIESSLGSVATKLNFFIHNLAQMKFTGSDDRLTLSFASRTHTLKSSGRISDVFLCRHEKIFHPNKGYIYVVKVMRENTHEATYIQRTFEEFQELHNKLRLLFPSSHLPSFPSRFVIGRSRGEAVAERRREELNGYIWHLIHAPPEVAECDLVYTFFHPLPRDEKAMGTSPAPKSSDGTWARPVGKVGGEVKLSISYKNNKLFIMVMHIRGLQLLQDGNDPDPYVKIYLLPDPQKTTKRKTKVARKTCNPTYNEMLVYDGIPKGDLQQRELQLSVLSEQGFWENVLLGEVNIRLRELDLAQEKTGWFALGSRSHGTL
Chain of Receptor tyrosine-protein kinase erbB-4 (Q15303 whole entry, the tested form may be a part): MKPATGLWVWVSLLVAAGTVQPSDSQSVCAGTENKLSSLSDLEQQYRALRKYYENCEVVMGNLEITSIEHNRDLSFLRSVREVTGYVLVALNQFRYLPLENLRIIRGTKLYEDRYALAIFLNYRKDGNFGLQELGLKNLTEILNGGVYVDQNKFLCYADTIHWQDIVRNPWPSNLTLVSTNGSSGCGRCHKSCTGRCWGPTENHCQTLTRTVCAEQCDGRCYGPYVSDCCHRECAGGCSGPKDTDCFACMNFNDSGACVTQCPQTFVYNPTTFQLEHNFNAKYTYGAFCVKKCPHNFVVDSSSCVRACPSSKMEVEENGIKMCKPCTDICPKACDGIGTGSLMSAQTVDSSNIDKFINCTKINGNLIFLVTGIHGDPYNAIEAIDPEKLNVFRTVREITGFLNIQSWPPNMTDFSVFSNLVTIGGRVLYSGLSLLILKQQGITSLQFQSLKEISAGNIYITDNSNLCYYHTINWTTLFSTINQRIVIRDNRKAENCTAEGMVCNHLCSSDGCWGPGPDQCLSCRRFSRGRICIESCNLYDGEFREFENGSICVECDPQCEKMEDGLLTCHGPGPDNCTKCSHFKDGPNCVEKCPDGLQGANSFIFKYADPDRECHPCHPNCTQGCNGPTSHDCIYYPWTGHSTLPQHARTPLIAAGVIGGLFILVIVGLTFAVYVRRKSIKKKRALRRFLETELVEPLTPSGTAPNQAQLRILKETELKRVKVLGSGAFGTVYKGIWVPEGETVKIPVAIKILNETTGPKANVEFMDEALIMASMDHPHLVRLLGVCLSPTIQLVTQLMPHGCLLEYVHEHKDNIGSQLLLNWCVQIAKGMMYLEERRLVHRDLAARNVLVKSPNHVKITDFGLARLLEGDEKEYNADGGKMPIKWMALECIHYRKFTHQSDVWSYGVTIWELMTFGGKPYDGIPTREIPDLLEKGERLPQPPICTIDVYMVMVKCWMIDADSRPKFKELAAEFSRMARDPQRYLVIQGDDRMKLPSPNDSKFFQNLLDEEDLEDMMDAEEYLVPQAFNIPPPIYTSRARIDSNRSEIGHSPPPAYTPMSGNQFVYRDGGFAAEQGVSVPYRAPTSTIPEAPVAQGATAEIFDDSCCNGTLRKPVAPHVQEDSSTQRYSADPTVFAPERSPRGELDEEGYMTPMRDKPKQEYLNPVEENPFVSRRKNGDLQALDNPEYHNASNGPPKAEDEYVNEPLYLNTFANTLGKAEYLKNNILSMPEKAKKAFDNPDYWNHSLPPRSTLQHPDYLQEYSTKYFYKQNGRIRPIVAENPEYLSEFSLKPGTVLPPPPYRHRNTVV
Chain of Cyclin-dependent kinase 16 (Q00536 whole entry, the tested form may be a part): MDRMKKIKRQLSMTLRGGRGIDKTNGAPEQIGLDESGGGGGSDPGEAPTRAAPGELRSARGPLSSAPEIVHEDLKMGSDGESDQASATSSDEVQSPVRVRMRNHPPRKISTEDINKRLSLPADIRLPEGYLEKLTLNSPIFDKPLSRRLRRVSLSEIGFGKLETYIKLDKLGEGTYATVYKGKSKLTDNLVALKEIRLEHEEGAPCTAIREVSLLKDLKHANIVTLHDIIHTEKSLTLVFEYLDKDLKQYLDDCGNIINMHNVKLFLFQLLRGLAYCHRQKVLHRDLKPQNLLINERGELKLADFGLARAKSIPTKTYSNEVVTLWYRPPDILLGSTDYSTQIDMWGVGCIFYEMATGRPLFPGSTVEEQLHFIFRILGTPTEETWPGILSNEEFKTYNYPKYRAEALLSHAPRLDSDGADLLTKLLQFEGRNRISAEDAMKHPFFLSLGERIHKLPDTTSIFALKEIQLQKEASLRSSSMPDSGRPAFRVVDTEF

SMILES: CC(C)CN(C(=O)c1cccnc1)c1c2ccccc2c(=O)n2c1[nH]c1ccccc12
- Kd [1]: ≥ 5 µM
- Activity [2]: 0.2%
- Activity [3]: 84%
- Activity [4]: Dose-dependent effect
- Activity [5]: 98%
- Activity [6]: 74%
- Kd [7]: ≥ 5 µM
- Activity [8]: Non-Toxic
- Activity [9]: Dose-dependent effect
- Kd [10]: ≥ 5 µM
- Activity [11]: 100%
- Activity [12]: Dose-dependent effect
- Activity [13]: 84%
- Kd [14]: ≥ 5 µM
- Activity [15]: Non-Toxic
- Activity [16]: 43.36%
- Activity [17]: 74%
- Kd [18]: ≥ 5 µM
- Kd [19]: ≥ 5 µM
- Activity [20]: 89%
- Kd [21]: ≥ 5 µM
- Kd [22]: ≥ 5 µM
- Kd [23]: ≥ 5 µM
- Kd [24]: ≥ 5 µM
- Activity [25]: 73%
- Kd [26]: ≥ 5 µM
- Activity [27]: 95%
- Kd [28]: ≥ 5 µM
- Activity [29]: Dose-dependent effect
